Reference: ChEMBL document CHEMBL2331079, “Antibacterial and antiplasmodial constituents of Beilschmiedia cryptocaryoides” (J Nat Prod, 2013)
≈ marks a conversion by molar mass, not a printed value.

What was measured:
Serratia plymuthica = test: Antibacterial activity against Serratia plymuthica C48 by paper disk diffusion method; format: functional
Procedure, shortened: (§1)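 Strains taken from the lab's own culture collection. Tested by paper disk diffusion, following the group's earlier published method. Each MIC was determined in triplicate.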

Stutzerimonas stutzeri = test: Antibacterial activity against Pseudomonas stutzeri A1501 by paper disk diffusion method; format: functional; procedure, shortened: as §1
[1] = system: Acinetobacter calcoaceticus; test: Antibacterial activity against Acinetobacter calcoaceticus DSM 586 by paper disk diffusion method; format: functional; procedure, shortened: as §1
Escherichia coli = test: Antibacterial activity against Escherichia coli 6r3 by paper disk diffusion method; format: functional; procedure, shortened: as §1
Plasmodium falciparum = test: Antiplasmodial activity against chloroquine-sensitive Plasmodium falciparum NF54 after 48 hrs by [3H]-hypoxanthine incorporation assay; format: functional, organism-based
Procedure, shortened: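 Asexual blood-stage parasites in hypoxanthine-free RPMI 1640 with HEPES, NaHCO3, neomycin and Albumax, in human A+ erythrocytes (2.5% hematocrit, 0.3% parasitemia). Eleven 3-fold dilutions (100 to 0.002 μg/mL) from DMSO stocks. Incubated at 37 °C in 4% CO2/3% O2/93% N2. 3H-hypoxanthine (0.5 μCi) added at 48 h, then 24 h more. Read by scintillation counting. IC50 is the mean of two independent assays.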

L6 = test: Cytotoxicity against rat L6 cells after 70 hrs by Alamar Blue assay; conditions: L6, 70 h

CC1(C)S[C@@H]2[C@H](NC(=O)[C@H](N)c3ccccc3)C(=O)N2[C@H]1C(=O)O [AMPICILLIN]
MIC (Serratia plymuthica): 20 mg/L (≈ 57.2 µM) | MIC (Stutzerimonas stutzeri): 20 mg/L (≈ 57.2 µM) | MIC [1]: 5 mg/L (≈ 14.3 µM) | MIC (Escherichia coli): 5 mg/L (≈ 14.3 µM)

CCCCCC[C@@H]1[C@H]2C=C[C@H]3C(C(=O)O)=C[C@H](O)[C@@H]4C[C@@H]1[C@@H]2[C@H]43 [CRYPTOBEILIC ACID A]
IC50 (Plasmodium falciparum): 17.7 µM | MIC (Serratia plymuthica): > 50 mg/L | MIC (Stutzerimonas stutzeri): > 50 mg/L | MIC [1]: > 50 mg/L | MIC (Escherichia coli): 10 mg/L (≈ 31.6 µM) | IC50 (L6): 59.5 µM

CCCCCC[C@@H]1[C@H]2C=C[C@H]3C(C(=O)O)=C[C@@H](O)[C@@H]4C[C@@H]1[C@@H]2[C@H]43 [CRYPTOBEILIC ACID B]
IC50 (Plasmodium falciparum): 5.35 µM | MIC (Serratia plymuthica): > 50 mg/L | MIC (Stutzerimonas stutzeri): 10 mg/L (≈ 31.6 µM) | MIC [1]: 20 mg/L (≈ 63.2 µM) | MIC (Escherichia coli): 20 mg/L (≈ 63.2 µM) | IC50 (L6): 20.4 µM

O=C(O)C1=CC(=O)[C@@H]2C[C@H]3[C@H](Cc4ccc5c(c4)OCO5)[C@H]4C=C[C@@H]1[C@@H]2[C@H]43 [CRYPTOBEILIC ACID C]
IC50 (Plasmodium falciparum): 14 µM | MIC (Serratia plymuthica): > 50 mg/L | MIC (Stutzerimonas stutzeri): > 50 mg/L | MIC [1]: > 50 mg/L | MIC (Escherichia coli): > 50 mg/L | IC50 (L6): 59.3 µM

CCCCCC[C@@H]1[C@H]2C=C[C@@H]3[C@@H]4[C@H]2[C@H]1C[C@H]4C=C[C@H]3C(=O)O [CRYPTOBEILIC ACID D]
IC50 (Plasmodium falciparum): 10.8 µM | MIC (Serratia plymuthica): > 50 mg/L | MIC (Stutzerimonas stutzeri): > 50 mg/L | MIC [1]: > 50 mg/L | MIC (Escherichia coli): 50 mg/L (≈ 166 µM) | IC50 (L6): 61 µM

CN1CCN(c2cc3c(cc2F)c(=O)c(C(=O)O)cn3-c2ccc(F)cc2)CC1 [DIFLOXACIN]
MIC (Serratia plymuthica): 20 mg/L (≈ 50.1 µM) | MIC (Stutzerimonas stutzeri): 20 mg/L (≈ 50.1 µM) | MIC [1]: 5 mg/L (≈ 12.5 µM) | MIC (Escherichia coli): 5 mg/L (≈ 12.5 µM)

COc1cc([C@@H]2c3cc4c(cc3[C@H](O)[C@H]3COC(=O)[C@H]23)OCO4)cc(OC)c1OC [PODOFILOX]
IC50 (L6): 0.008 µM

O=C(O)[C@@H]1C=C[C@@H]2C[C@H]3[C@H](Cc4ccc5c(c4)OCO5)[C@H]4C=C[C@@H]1[C@@H]2[C@H]43 [TSANGIBEILIN B]
IC50 (Plasmodium falciparum): 8.2 µM | MIC (Serratia plymuthica): > 50 mg/L | MIC (Stutzerimonas stutzeri): > 50 mg/L | MIC [1]: > 50 mg/L | MIC (Escherichia coli): 50 mg/L (≈ 143 µM) | IC50 (L6): 21.5 µM
